According to ChEMBL document CHEMBL5058577, “EUbOPEN Chemogenomics Library 2 (Multiplex)” (2022):

Test system: HEK-293T
Assay: Multiplex assay against HEK293T
Assay type: toxicity, cell-based
Details: human
Outline: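 At seeding, live cells were stained with Hoechst33342, BioTracker Green Microtubule Cytoskeleton Dye, MitoTracker Red and Annexin V Alexa Fluor 680. After compound addition they were imaged on a CQ1 microscope at 37°C and 5% CO2, and CellPathfinder machine-learning gating sorted them into Hoechst high-intensity objects or normal cells, with normal cells further split into healthy, pyknosed or fragmented nuclei and pyknosed cells into mitotic or apoptotic. Tubulin, mitochondrial-mass and membrane-permeability phenotypes are given as per cents of cells with healthy nuclei.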

[1] = 12 h, 1 µM, compound concentration 1 uM, replicate 1
[2] = 12 h, 1 µM, compound concentration 1 uM, replicate 2
[3] = 12 h, 10 µM, compound concentration 10 uM, replicate 1
[4] = 12 h, 10 µM, compound concentration 10 uM, replicate 2
[5] = 24 h, 1 µM, compound concentration 1 uM, replicate 1
[6] = 24 h, 1 µM, compound concentration 1 uM, replicate 2
[7] = 24 h, 10 µM, compound concentration 10 uM, replicate 1
[8] = 24 h, 10 µM, compound concentration 10 uM, replicate 2
[9] = 48 h, 1 µM, compound concentration 1 uM, replicate 1
[10] = 48 h, 1 µM, compound concentration 1 uM, replicate 2
[11] = 48 h, 10 µM, compound concentration 10 uM, replicate 1
[12] = 48 h, 10 µM, compound concentration 10 uM, replicate 2

## C[C@@H]1C[C@H]2[C@@H]3CCC4=CC(=O)C=C[C@]4(C)[C@@]3(F)[C@@H](O)C[C@]2(C)[C@@]1(O)C(=O)CO [DEXAMETHASONE]
[1]
  Population Apoptotic (%): 37%
  Population Fragmented Nuclei (%): 8%
  Population Healthy Nuclei (%): 78%
  Population Hoechst High Intensity Objects (%): 2%
  Population Membrane Permeable-Phenotype (%): 1%
  Population Mitochondria Different-Phenotype (%): 45%
  Population Mitotic Cells (%): 62%
  Population Normal (%): 97%
  Population Pyknosed Nuclei (%): 12%
  Population Tubulin-Different-Phenotype (%): 24%
  Total Cell Count: 420
[2]
  Population Apoptotic (%): 53%
  Population Fragmented Nuclei (%): 7%
  Population Healthy Nuclei (%): 80%
  Population Hoechst High Intensity Objects (%): 8%
  Population Membrane Permeable-Phenotype (%): 0%
  Population Mitochondria Different-Phenotype (%): 62%
  Population Mitotic Cells (%): 46%
  Population Normal (%): 91%
  Population Tubulin-Different-Phenotype (%): 26%
  Total Cell Count: 372
[3]
  Population Apoptotic (%): 37%
  Population Fragmented Nuclei (%): 7%
  Population Healthy Nuclei (%): 79%
  Population Hoechst High Intensity Objects (%): 6%
  Population Membrane Permeable-Phenotype (%): 0%
  Population Mitochondria Different-Phenotype (%): 44%
  Population Mitotic Cells (%): 62%
  Population Normal (%): 93%
  Population Pyknosed Nuclei (%): 13%
  Population Tubulin-Different-Phenotype (%): 33%
  Total Cell Count: 374
[4]
  Population Apoptotic (%): 44%
  Population Fragmented Nuclei (%): 5%
  Population Healthy Nuclei (%): 81%
  Population Hoechst High Intensity Objects (%): 14%
  Population Mitochondria Different-Phenotype (%): 69%
  Population Mitotic Cells (%): 55%
  Population Normal (%): 85%
  Population Tubulin-Different-Phenotype (%): 39%
  Total Cell Count: 436
[5]
  Population Apoptotic (%): 31%
  Population Fragmented Nuclei (%): 9%
  Population Healthy Nuclei (%): 78%
  Population Hoechst High Intensity Objects (%): 4%
  Population Membrane Permeable-Phenotype (%): 0%
  Population Mitochondria Different-Phenotype (%): 30%
  Population Mitotic Cells (%): 68%
  Population Normal (%): 95%
  Population Pyknosed Nuclei (%): 12%
  Population Tubulin-Different-Phenotype (%): 17%
  Total Cell Count: 569
[6]
  Population Apoptotic (%): 42%
  Population Fragmented Nuclei (%): 12%
  Population Healthy Nuclei (%): 79%
  Population Hoechst High Intensity Objects (%): 7%
  Population Mitochondria Different-Phenotype (%): 45%
  Population Mitotic Cells (%): 57%
  Population Normal (%): 92%
  Population Pyknosed Nuclei (%): 8%
  Total Cell Count: 499
[7]
  Population Apoptotic (%): 36%
  Population Fragmented Nuclei (%): 8%
  Population Healthy Nuclei (%): 74%
  Population Hoechst High Intensity Objects (%): 6%
  Population Membrane Permeable-Phenotype (%): 0%
  Population Mitochondria Different-Phenotype (%): 30%
  Population Mitotic Cells (%): 63%
  Population Normal (%): 93%
  Population Pyknosed Nuclei (%): 16%
  Population Tubulin-Different-Phenotype (%): 29%
  Total Cell Count: 453
[8]
  Population Apoptotic (%): 44%
  Population Fragmented Nuclei (%): 9%
  Population Healthy Nuclei (%): 79%
  Population Hoechst High Intensity Objects (%): 15%
  Population Mitochondria Different-Phenotype (%): 43%
  Population Mitotic Cells (%): 56%
  Population Normal (%): 84%
  Population Pyknosed Nuclei (%): 11%
  Population Tubulin-Different-Phenotype (%): 22%
  Total Cell Count: 513
[9]
  Population Apoptotic (%): 30%
  Population Fragmented Nuclei (%): 15%
  Population Healthy Nuclei (%): 77%
  Population Hoechst High Intensity Objects (%): 1%
  Population Membrane Permeable-Phenotype (%): 1%
  Population Mitochondria Different-Phenotype (%): 18%
  Population Mitotic Cells (%): 69%
  Population Normal (%): 98%
  Population Pyknosed Nuclei (%): 7%
  Population Tubulin-Different-Phenotype (%): 12%
  Total Cell Count: 915
[10]
  Population Apoptotic (%): 27%
  Population Healthy Nuclei (%): 78%
  Population Hoechst High Intensity Objects (%): 3%
  Population Membrane Permeable-Phenotype (%): 0%
  Population Mitochondria Different-Phenotype (%): 27%
  Population Mitotic Cells (%): 72%
  Population Normal (%): 96%
  Population Pyknosed Nuclei (%): 6%
  Population Tubulin-Different-Phenotype (%): 15%
  Total Cell Count: 685
[11]
  Population Apoptotic (%): 25%
  Population Fragmented Nuclei (%): 15%
  Population Healthy Nuclei (%): 76%
  Population Hoechst High Intensity Objects (%): 3%
  Population Membrane Permeable-Phenotype (%): 0%
  Population Mitochondria Different-Phenotype (%): 18%
  Population Mitotic Cells (%): 75%
  Population Normal (%): 96%
  Population Pyknosed Nuclei (%): 7%
  Population Tubulin-Different-Phenotype (%): 14%
  Total Cell Count: 760
[12]
  Population Apoptotic (%): 50%
  Population Fragmented Nuclei (%): 16%
  Population Hoechst High Intensity Objects (%): 6%
  Population Mitochondria Different-Phenotype (%): 28%
  Population Mitotic Cells (%): 49%
  Population Normal (%): 93%
  Population Tubulin-Different-Phenotype (%): 19%
  Total Cell Count: 756
